Assay [1] addresses 5-hydroxytryptamine receptor 2B (Homo sapiens, UniProt P41595). Description: Binding affinity for human 5-hydroxytryptamine 2B receptor.
Assay [2] has as its target T1, 5-hydroxytryptamine receptor 1D (Homo sapiens, UniProt P28221).
For assay [3], the target named is T2, D(4) dopamine receptor (Homo sapiens, UniProt P21917).
T2 sequence (P21917 whole entry): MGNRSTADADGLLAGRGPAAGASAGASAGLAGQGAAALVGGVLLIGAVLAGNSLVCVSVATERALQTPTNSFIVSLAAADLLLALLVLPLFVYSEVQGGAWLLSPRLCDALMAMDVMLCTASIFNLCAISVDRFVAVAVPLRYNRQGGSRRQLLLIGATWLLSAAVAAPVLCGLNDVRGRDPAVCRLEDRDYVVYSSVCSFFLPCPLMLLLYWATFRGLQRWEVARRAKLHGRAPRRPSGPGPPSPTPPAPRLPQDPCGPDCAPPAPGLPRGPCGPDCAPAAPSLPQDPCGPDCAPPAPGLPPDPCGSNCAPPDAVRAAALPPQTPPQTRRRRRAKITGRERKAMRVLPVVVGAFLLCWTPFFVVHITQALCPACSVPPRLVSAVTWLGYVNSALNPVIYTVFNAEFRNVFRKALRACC
Description: Binding affinity for human dopamine receptor D4.

Assay [4] deals with T3, 5-hydroxytryptamine receptor 1B (Homo sapiens, UniProt P28222). Description: Intrinsic activity for human 5-hydroxytryptamine 1B receptor in [35S]GTP-gamma-S, assay. The class given is functional. The essentials: (§1)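 [35S]GTPγS binding in recombinant cells with high receptor density expressing the human receptor. Ten-point half-log serial dilution gives the concentration–response. Intrinsic activity is expressed relative to the maximal response of the endogenous agonist 5-HT.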

For assay [5], the target named is 5-hydroxytryptamine receptor 6 (Homo sapiens, UniProt P50406). Description: Binding affinity for human 5-hydroxytryptamine 6 receptor.
Assay [6] addresses T3, 5-hydroxytryptamine receptor 1B. Description: Displacement of [3H]5-HT from human 5-hydroxytryptamine 1B receptor expressed in CHO cells. The class given is cell-based. An outline of the steps:
(§2)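 Radioligand displacement binding on membranes of cloned human receptors. Each determination lies within 0.3 log units of the mean.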
For orientation: In a radioligand displacement assay an active substance lowers the binding of a labelled ligand.

Assay [7] deals with D(2) dopamine receptor (Homo sapiens, UniProt P14416). Description: Binding affinity for human dopamine receptor D2.
The target of assay [8] is 5-hydroxytryptamine receptor 5A (Homo sapiens, UniProt P47898). Description: Binding affinity for human 5-hydroxytryptamine 5A receptor. The essentials: (§3)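 Radioligand displacement binding on cloned human receptors. Each determination lies within 0.3 log units of the mean.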
The target of assay [9] is D(3) dopamine receptor (Homo sapiens, UniProt P35462). As to the kind of experiment: Binding affinity for human dopamine receptor D3.
Assay [10] has as its target Beta-2 adrenergic receptor (Homo sapiens, UniProt P07550). As to the kind of experiment: Binding affinity for human beta-2 adrenergic receptor.
The target in assay [11] is Sodium-dependent serotonin transporter (Rattus norvegicus, UniProt P31652). As to the kind of experiment: Inhibition of [3H]5-HT binding to serotonin transporter in rat cortical synaptosomes. The class given is subcellular, Brain. An outline of the steps: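 Radioligand binding to serotonin transporter in rat cortical synaptosomes. Each determination lies within 0.3 log units of the mean.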

Assay [12] deals with T4, 5-hydroxytryptamine receptor 1A (Homo sapiens) (UniProt P08908).
T4 sequence (whole entry): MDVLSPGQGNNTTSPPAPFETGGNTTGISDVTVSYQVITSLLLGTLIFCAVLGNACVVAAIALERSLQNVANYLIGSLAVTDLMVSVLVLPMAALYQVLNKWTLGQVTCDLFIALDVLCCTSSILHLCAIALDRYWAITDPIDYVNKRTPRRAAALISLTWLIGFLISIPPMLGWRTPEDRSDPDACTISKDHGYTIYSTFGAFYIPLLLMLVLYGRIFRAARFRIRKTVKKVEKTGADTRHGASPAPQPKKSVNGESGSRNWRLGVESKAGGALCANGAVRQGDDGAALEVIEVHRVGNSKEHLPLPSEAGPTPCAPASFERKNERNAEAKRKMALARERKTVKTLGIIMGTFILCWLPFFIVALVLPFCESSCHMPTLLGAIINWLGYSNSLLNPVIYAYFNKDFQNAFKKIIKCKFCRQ
Description: Intrinsic activity for human 5-hydroxytryptamine 1A receptor in [35S]GTP-gamma-S, assay; […]. The class given is functional. The essentials: as §1
A general note: GTPγS resists hydrolysis and so accumulates on activated G proteins.

Assay [13] addresses 5-hydroxytryptamine receptor 2A (Homo sapiens, UniProt P28223). As to the kind of experiment: Binding affinity for human 5-hydroxytryptamine 2A receptor. The essentials: as §3
For assay [14], the target named is 5-hydroxytryptamine receptor 7 (Homo sapiens, UniProt P34969). As to the kind of experiment: Binding affinity for human 5-hydroxytryptamine 7 receptor.
For assay [15], the target named is Serotonin 1 receptors; 5-HT1B & 5-HT1D (Homo sapiens) (UniProt P28222+P28221). As to the kind of experiment: Selectivity for human 5-hydroxytryptamine 1D receptor over 5-hydroxytryptamine 1B receptor. The class given is protein assay.
Assay [16] addresses 5-hydroxytryptamine receptor 4 (Homo sapiens, UniProt Q13639). Description: Binding affinity for human 5-hydroxytryptamine 4 receptor.
Assay [17] has as its target T5, 5-hydroxytryptamine receptor 1A (Homo sapiens, UniProt P08908).
T5 sequence (P08908 whole entry): T4 sequence (whole entry)
As to the kind of experiment: Displacement of [3H]WAY-100635 from human 5-hydroxytryptamine 1A receptor expressed in CHO cells. The class given is cell-based. The essentials: as §2

Assay [18] addresses T1, 5-hydroxytryptamine receptor 1D. As to the kind of experiment: Displacement of [3H]5-HT from human 5-hydroxytryptamine 1D receptor expressed in CHO cells. The class given is cell-based. The essentials:
as §2

Assay [19] has as its target 5-hydroxytryptamine receptor 1E (Homo sapiens, UniProt P28566). As to the kind of experiment: Binding affinity for human 5-hydroxytryptamine 1E receptor.
Assay [20] deals with T6, Alpha-1B adrenergic receptor (Homo sapiens, UniProt P35368).
T6 sequence (P35368 whole entry): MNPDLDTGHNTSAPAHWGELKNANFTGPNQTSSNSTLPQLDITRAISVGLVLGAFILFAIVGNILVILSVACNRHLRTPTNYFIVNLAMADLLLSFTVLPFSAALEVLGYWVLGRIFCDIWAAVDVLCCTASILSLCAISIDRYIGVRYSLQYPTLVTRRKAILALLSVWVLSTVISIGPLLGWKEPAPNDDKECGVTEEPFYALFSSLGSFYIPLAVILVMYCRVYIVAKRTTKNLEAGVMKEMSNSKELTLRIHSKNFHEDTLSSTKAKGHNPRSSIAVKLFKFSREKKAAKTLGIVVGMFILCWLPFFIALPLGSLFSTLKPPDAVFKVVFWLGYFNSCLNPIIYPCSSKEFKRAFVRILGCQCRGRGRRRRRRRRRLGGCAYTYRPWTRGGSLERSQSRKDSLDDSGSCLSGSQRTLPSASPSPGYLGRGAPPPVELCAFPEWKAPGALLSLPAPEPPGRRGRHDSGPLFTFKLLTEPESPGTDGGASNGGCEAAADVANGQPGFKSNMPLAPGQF
Description: Binding affinity for human alpha-1B adrenergic receptor.

Assay [21] concerns the target T7, 5-hydroxytryptamine receptor 2C (Homo sapiens, UniProt P28335).
T7 sequence (P28335 whole entry): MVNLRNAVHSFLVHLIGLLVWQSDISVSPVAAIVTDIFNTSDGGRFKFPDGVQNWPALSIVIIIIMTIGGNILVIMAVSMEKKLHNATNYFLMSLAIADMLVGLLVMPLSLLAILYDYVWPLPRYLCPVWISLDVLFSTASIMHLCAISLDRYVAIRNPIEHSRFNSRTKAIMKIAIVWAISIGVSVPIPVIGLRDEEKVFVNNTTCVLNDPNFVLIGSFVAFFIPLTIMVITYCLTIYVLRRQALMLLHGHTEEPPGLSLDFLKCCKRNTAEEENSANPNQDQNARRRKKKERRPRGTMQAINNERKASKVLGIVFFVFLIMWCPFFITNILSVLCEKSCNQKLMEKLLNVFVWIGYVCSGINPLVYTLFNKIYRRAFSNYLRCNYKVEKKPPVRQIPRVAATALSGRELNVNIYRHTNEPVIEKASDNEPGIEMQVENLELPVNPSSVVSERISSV
As to the kind of experiment: Binding affinity for human 5-hydroxytryptamine 2C receptor. The essentials:
as §3

Assay [22] addresses T8, 5-hydroxytryptamine receptor 1F (Homo sapiens, UniProt P30939).
T8 sequence (P30939 whole entry): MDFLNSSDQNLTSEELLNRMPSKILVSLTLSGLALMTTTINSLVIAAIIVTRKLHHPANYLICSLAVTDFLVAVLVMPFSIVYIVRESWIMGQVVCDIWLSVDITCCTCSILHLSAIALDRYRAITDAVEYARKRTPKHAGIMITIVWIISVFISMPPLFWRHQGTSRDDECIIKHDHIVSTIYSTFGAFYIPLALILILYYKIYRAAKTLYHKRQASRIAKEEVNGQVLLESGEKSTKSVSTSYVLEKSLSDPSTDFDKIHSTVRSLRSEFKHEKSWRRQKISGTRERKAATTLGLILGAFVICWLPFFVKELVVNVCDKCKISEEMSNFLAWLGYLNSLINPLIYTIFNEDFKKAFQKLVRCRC
As to the kind of experiment: Binding affinity for human 5-hydroxytryptamine 1F receptor.

T1 sequence (P28221 whole entry): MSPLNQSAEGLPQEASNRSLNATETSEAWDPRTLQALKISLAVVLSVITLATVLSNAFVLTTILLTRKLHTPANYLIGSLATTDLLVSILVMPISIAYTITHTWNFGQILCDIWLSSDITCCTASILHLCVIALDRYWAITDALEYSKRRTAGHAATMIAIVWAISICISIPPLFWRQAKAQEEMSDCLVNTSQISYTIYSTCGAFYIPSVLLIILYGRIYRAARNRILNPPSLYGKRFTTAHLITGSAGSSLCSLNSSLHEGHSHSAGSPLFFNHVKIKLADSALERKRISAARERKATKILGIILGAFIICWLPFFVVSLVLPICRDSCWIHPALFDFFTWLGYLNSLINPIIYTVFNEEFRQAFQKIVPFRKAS
T3 sequence (P28222 whole entry): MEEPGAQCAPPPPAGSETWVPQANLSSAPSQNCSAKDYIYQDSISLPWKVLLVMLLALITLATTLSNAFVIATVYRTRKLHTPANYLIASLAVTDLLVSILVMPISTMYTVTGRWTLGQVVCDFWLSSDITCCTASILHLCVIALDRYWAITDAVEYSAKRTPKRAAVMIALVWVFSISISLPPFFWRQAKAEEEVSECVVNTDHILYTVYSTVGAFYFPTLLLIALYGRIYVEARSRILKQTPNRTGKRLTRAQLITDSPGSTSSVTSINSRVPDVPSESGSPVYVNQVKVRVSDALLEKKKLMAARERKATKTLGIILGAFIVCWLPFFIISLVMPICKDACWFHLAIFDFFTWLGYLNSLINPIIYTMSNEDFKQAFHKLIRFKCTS
Sequence of 5-hydroxytryptamine receptor 2B (P41595 whole entry): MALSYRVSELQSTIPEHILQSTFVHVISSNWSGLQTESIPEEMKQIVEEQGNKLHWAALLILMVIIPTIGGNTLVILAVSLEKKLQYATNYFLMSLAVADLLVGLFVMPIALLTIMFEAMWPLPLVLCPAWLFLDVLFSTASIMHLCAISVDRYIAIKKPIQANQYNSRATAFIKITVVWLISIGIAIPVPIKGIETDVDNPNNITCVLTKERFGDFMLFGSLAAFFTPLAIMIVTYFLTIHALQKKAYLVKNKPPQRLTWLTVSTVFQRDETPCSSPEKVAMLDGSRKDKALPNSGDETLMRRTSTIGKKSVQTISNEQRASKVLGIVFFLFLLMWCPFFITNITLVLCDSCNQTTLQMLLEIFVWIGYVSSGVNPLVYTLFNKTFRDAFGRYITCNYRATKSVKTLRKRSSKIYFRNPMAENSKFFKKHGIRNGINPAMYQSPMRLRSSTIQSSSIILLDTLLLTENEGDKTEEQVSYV
Sequence of 5-hydroxytryptamine receptor 2A (P28223 whole entry): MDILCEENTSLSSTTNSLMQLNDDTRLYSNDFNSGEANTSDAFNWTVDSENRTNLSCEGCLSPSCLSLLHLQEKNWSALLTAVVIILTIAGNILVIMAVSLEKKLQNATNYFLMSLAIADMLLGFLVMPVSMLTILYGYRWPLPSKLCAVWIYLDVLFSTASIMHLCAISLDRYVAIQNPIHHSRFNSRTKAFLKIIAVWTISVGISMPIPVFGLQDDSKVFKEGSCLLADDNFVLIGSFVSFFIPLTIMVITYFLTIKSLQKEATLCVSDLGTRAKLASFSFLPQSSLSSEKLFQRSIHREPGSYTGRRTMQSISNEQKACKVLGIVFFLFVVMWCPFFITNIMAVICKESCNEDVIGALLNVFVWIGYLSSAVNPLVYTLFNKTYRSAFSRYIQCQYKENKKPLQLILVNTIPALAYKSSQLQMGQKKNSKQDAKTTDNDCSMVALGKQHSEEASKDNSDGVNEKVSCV
Sequence of 5-hydroxytryptamine receptor 5A (P47898 whole entry): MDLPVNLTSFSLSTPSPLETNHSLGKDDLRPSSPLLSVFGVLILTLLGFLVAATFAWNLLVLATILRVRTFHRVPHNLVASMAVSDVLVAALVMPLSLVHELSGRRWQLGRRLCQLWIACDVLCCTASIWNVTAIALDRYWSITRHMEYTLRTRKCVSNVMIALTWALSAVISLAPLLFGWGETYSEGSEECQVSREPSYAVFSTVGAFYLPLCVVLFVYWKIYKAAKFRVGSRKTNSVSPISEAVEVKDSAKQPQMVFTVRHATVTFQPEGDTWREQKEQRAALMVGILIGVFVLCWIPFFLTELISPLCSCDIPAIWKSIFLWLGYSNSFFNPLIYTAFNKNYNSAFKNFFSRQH
Sequence of Beta-2 adrenergic receptor (P07550 whole entry): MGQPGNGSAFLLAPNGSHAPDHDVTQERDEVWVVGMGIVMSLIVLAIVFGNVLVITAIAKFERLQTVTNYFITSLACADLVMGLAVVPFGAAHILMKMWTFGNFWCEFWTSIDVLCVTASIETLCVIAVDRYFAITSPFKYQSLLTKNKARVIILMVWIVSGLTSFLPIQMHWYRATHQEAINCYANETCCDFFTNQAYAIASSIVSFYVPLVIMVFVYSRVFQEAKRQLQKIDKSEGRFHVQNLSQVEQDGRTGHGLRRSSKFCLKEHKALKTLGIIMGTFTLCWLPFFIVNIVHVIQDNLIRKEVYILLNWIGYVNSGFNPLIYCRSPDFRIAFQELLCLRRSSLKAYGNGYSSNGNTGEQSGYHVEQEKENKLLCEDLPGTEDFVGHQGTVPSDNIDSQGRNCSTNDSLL
Sequence of 5-hydroxytryptamine receptor 6 (P50406 whole entry): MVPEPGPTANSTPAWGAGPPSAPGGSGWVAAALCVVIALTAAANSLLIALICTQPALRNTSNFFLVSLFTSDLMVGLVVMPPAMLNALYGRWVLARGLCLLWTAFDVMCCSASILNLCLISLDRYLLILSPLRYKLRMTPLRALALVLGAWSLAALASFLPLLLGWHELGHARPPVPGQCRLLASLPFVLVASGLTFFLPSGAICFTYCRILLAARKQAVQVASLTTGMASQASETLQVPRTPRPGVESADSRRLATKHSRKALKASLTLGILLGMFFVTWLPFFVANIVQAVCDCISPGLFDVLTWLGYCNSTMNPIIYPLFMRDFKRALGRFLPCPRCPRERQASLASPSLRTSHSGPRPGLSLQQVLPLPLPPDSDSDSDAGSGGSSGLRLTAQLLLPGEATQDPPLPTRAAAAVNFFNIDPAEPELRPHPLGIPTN
Sequence of Sodium-dependent serotonin transporter (P31652 whole entry): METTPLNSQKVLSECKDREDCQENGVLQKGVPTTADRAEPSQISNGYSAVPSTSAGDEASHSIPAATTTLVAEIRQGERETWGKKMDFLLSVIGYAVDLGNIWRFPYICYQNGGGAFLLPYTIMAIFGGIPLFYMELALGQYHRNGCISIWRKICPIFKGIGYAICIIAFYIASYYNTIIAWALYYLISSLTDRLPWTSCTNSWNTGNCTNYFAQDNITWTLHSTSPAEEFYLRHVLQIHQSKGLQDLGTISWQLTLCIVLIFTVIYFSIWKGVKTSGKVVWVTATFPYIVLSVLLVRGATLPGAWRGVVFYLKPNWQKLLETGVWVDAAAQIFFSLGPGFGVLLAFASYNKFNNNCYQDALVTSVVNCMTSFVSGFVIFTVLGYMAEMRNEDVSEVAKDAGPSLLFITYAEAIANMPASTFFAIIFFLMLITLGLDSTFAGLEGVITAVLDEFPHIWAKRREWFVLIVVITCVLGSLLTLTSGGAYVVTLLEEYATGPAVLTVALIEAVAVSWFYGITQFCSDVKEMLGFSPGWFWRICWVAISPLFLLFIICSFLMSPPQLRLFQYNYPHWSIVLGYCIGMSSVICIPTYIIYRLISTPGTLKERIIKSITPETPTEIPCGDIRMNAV
Sequence of 5-hydroxytryptamine receptor 1E (P28566 whole entry): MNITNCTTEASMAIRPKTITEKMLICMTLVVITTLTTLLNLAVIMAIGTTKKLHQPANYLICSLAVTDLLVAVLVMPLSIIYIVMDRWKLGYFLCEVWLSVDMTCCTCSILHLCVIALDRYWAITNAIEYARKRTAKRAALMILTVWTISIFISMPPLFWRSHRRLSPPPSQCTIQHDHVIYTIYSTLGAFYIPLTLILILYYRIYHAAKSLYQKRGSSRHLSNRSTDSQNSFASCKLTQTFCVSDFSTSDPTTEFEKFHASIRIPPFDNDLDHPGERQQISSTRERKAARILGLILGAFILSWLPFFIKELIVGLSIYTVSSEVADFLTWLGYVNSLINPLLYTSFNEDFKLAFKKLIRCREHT
Sequence of 5-hydroxytryptamine receptor 4 (Q13639 whole entry): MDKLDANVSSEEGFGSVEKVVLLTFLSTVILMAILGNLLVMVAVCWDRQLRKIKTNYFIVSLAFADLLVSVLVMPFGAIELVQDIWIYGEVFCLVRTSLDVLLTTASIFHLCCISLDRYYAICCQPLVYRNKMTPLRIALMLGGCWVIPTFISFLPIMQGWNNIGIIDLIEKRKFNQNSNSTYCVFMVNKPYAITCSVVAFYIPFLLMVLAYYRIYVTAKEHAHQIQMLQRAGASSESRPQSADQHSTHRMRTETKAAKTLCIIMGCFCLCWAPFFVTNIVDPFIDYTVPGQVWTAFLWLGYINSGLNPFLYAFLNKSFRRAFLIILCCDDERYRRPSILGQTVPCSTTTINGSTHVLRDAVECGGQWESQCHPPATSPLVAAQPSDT
Sequence of D(2) dopamine receptor (P14416 whole entry): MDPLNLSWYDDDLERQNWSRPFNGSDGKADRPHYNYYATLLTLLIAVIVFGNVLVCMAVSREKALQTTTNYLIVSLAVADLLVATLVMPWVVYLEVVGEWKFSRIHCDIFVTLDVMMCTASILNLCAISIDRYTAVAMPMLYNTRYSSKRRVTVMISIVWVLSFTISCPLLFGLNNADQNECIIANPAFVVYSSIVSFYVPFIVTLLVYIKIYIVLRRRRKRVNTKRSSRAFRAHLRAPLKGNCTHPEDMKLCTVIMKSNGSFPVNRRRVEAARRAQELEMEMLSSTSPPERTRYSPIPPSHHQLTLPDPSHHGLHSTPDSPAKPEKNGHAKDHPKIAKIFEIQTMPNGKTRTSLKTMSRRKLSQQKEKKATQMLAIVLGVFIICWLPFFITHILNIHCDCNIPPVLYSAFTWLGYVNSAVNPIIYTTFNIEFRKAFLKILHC

Consider `Cc1ccc2c(OCCN3CCN(Cc4cccc5cccnc45)CC3)cccc2n1`, for which the Ki in assay [1] is 1260 nM; in [3], above 10 µM; in assay [5], above 10 µM; in assay [6], 200 nM; in [7], 3.16 µM; in assay [8] it was 3.16 µM. Also, the Ki in assay [9] is 1000 nM; in assay [10], 2000 nM; in [11], 316 nM; in [13] it was above 2510 nM; in assay [14], 501 nM; in assay [16] it was above 5.01 µM. In addition, the Ki in [17] was 316 nM; in [18], 0.794 nM; in assay [19], above 10 µM; in assay [20] it was 1000 nM; in [21], 3.16 µM; in [22] it was 2000 nM. Further, the IA was 0 in assay [2], 0.3 in [4] and 0 in [12]. In [15], this compound yielded a Selectivity of 251.

The term Ki denotes a dissociation constant, usually derived from enzyme kinetics or from competition with a known ligand. Read a high Ki as a looser hold on the target.
